Source: PubChem BioAssay (several laboratories)
p97 ATPase inh – blocks human p97 ATPase activity | P55072 | recombinant p97 ATPase, Kinase-Glo ATP luminescence, 3 h | inhibition, % at 8 µM | hit rate 0.42% among 220,000 | AID 1481; in the data active means inhibition above about 15%
STAT1 act – increases IFN-gamma driven STAT1 reporter signal; NIH 3T3 STAT1-luciferase reporter, luminescence; 100% = IFN-gamma alone, no compound; activation (% of control), % at 5.5 µM; hit rate 2.6% among 200,000; AID 932;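 active means activation above the screen-wide mean activation plus 3 SD, cut at about 130% in these data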
NF-kB neuron act – compounds increasing NF-kB expression in human neuronal cells; hit rate 1.6% among 190,000; fold change at 12.5 µM; NF-kB reporter expression; hits give high values; in the data active means fold change above about 3.3
MDM2 E3 inh – blocks human Mdm2 ubiquitin ligase activity; hit rate 0.11% among 210,000; cell-based MDM2 ubiquitination luciferase reporter, 2 h; 0 = plate control, 100 = twice control, blank-subtracted; signal enhancement, % at 5 µM; Q00987;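 active means signal enhancement of 30% or more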;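 further: luminescence tracks abundance of the self-degrading MDM2-luciferase fusion protein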
Target sequence (Q00987 whole entry, looked up, the tested form may be a part): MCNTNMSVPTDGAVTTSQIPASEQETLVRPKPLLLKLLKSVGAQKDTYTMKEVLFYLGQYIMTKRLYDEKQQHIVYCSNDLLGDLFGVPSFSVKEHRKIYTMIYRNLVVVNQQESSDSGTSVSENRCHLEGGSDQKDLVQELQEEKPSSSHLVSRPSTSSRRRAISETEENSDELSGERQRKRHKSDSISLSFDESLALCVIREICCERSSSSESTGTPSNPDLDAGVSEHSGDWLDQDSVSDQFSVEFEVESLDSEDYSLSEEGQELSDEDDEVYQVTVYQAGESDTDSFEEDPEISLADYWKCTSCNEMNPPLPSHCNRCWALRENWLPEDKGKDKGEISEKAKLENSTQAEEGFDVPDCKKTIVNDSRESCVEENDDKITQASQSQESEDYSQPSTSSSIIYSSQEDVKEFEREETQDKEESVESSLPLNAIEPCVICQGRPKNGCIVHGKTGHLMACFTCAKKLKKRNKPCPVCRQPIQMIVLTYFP
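Assay system: mammalian cells stably expressing self-ubiquitinating, self-degrading MDM2 E3–luciferase fusion. Quantity: 2000 cells in each well. Medium: DMEM culture medium. Compound dosing: single-point 5 µM. Timing: cell settling 4 h, compound treatment 2 h, both 37 °C. Technique: luciferase luminescence. Read-out basis: percent signal gain over controls, blank-subtracted. Benchmarks: plate controls and plate blanks.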
Wee1 stabilizer – human Wee1 degradation inhibition, primary screen. hit rate 1.2% among 220,000. P30291. reporter increase, % at 5 µM. HeLa Luc-Wee1K328M stability, luciferase luminescence; 100% = proteasome inhibitor MG132 effect. AID 1321;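 active means activation above the mean of all tested compounds plus 3 SD, set per screening run, cut at about 8.8% in these data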;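 further: cells exposed to compound for 20 h before luminescence read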
APP 5'UTR act – APP 5'UTR luciferase reporter activation; SH-SY5Y APP 5'UTR luciferase reporter, luminescence; zero percent = DMSO vehicle wells; activation, % at 2 µM; hit rate 1% among 190,000; AID 1276;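 active means activation above a set limit, based on mean plus 3 SD of controls, cut at about 140% in these data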
Each line names hits and unclear results; the compound was inactive in the other large screens. Only some compounds are listed: those with a hit (about 4.6% of all), similar ones and a draw of the others.

Cc1cc2n(n1)C(c1ccccc1)CC(c1ccc(Br)cc1)=N2 (centres undefined)	none
O=c1c2ccsc2ncn1Cc1ccccc1F	Wee1 stabilizer 15
C/C(=N\Nc1ccc(Cl)cc1)c1c(O)cc(C)oc1=O	none
CC1CCN(C(=O)CN2C(=O)c3ccccc3S2(=O)=O)CC1	Wee1 stabilizer 9.3
COc1ccc(-c2nc3ncnn3cc2C)cc1F	none
COc1ccc(NC(=O)c2cccs2)cc1OC	none
Cc1cccc(NC(=O)c2cnc3n(c2=O)CCS3)c1	STAT1 act 132
CCOC(=O)C1(Cc2ccccc2)CCCN(Cc2ccc(OCC)c(CO)c2)C1 (centres undefined)	none
Cc1ccc(C(=O)Nc2ccc(N3CCOCC3)cc2)cc1	none
COC(=O)c1ccc(SCC(=O)NC2CCCCC2)c([N+](=O)[O-])c1	none
CC(C)Sc1nc(N)nc(-c2cccs2)c1C#N	STAT1 act 134 (no result: APP 5'UTR act)
Clc1ccc(-c2cn3c(n2)CCC3)cc1	NF-kB neuron act 3.5, Wee1 stabilizer 9.4
COc1cccc(-c2nn(-c3ccccc3)cc2CO)c1	STAT1 act 144.4
CC(C)OCc1c(C(=O)Nc2nccs2)oc2ccccc12	Wee1 stabilizer 11
CCOC(=O)N1CCN(CC(=O)Nc2sccc2C#N)CC1	none
O=C1c2cccc3c([N+](=O)[O-])ccc(c23)C(=O)N1Cc1cccnc1	NF-kB neuron act 3.84
COc1cc(C(=O)Nc2cccc(-c3nc4cc(C)ccc4o3)c2)cc(OC)c1OC	none
CCOC(=O)CC(=O)CSc1nc2ccc(C)cc2cc1C#N	STAT1 act 137, NF-kB neuron act 8.3
Cc1cccn2c(=O)c(/C=C(\C#N)C(=O)NC3CCS(=O)(=O)C3)c(N3CCC(C(N)=O)CC3)nc12 (centres undefined)	none
CN(C(=O)C1CCOC1)c1nnc(-c2ccccn2)s1 (centres undefined)	STAT1 act 131.7
CSC1=NCCN1C(=O)c1ccc(S(=O)(=O)N(C)C)cc1	p97 ATPase inh 15
CC(C)NC(=S)Nc1ccc2cn[nH]c2c1	none
CC(C)C(=O)Nc1nnc(Cc2c[nH]c3ccccc23)s1	none (no result: STAT1 act, NF-kB neuron act, APP 5'UTR act)
CN1CCN(c2ccc(NC(=O)c3ccc4c(c3)OCCO4)cc2)CC1	STAT1 act 132.3, APP 5'UTR act 141.3
Cc1ccc(S(=O)(=O)/N=C(/NC(=S)Nc2ccccc2)c2ccccc2)cc1	STAT1 act 150, NF-kB neuron act 6, APP 5'UTR act 144
CCOC(=O)c1ccc(NC(=O)c2n[nH]c(=O)c3ccccc23)cc1	none
O=[N+]([O-])c1cccc(-c2ccc(SCc3ccccn3)nn2)c1	STAT1 act 135
CCCCCN1C=CC(=C2C(=O)c3ccccc3C2=O)C=C1	none (no result: NF-kB neuron act)
COc1ccc(-c2nc3ccc(N4CCN(C)CC4)cc3c(=O)[nH]2)cc1	STAT1 act 130
COc1ccc(OC)c(/C=N/N(C)c2ccccc2)c1	STAT1 act 137
O=C1OCCN1C(=O)[C@H]1[C@H](c2ccc([N+](=O)[O-])cc2)C(c2cccc(Cl)c2)=NN1c1ccccc1	Wee1 stabilizer 10 (no result: MDM2 E3 inh)
CS(=O)(=O)n1nc(-c2ccc(Cl)cc2)nc1N	none
O=C(NCc1ccncc1)C(=O)NC1CC1	none
NC(=O)c1c(NC(=O)c2ccccc2)sc2c1CCc1ccccc1-2	STAT1 act 140, NF-kB neuron act 4.1
COc1ccc(CCNc2nnc(Sc3nnnn3-c3ccccc3)s2)cc1OC	NF-kB neuron act 3.7
CC(=O)NCCN=Cc1sc2ccccc2c1O	none
CCOC(=O)c1ccc(NC(=O)c2ccc(OC(C)C)c(OC)c2)cc1	none
Cc1ccc(C(=O)Nc2nc(C)c(C)s2)o1	STAT1 act 131.9, NF-kB neuron act 4.03
Cn1nnnc1SCc1nc2ccccc2s1	none
C/C(=N/NC(=O)c1ccoc1C)c1ccc(NC(=O)C2CCCC2)cc1	STAT1 act 136.3, APP 5'UTR act 161.1
Cc1ccc(C(c2c(C)nn(-c3ccccc3)c2N)c2c(C)nn(-c3ccccc3)c2N)cc1	none
Cc1ccsc1/C=N/NC(=O)CO	none
COc1ccccc1N1CCN(C(c2ccc(F)cc2)c2nnnn2C(C)C)CC1 (centres undefined)	none
COc1cccc(C(=O)NCCC2=CCCCC2)c1	APP 5'UTR act 152.9
COc1ccc(C(=O)Nn2cnc3ccccc3c2=O)c(OC)c1	STAT1 act 141
Cc1cnc(C(=O)Nc2nnc(C(C)C)s2)cn1	STAT1 act 131
CC(=Nc1cccc(O)c1)c1sc2ccccc2c1O	NF-kB neuron act 10, APP 5'UTR act 161
O=C(Nc1ccc(NC(=S)NC(=O)c2cccs2)cc1)c1ccco1	none
O=C1/C(=C\c2cccs2)Sc2ccc3ccccc3c21	APP 5'UTR act 178.5
CCc1ccc(C(=O)COC(=O)CNC(=O)COc2ccccc2)cc1	none
Cc1cc(=O)n(-c2ccc(O)cc2)[nH]1	p97 ATPase inh 21
Oc1cccc(Nc2nc(O)c(/C=C3\C=Nc4ccccc43)s2)c1	p97 ATPase inh 32 (no result: STAT1 act, NF-kB neuron act, APP 5'UTR act)
Cc1ccc2cc(CCl)c(Cl)nc2c1	none (no result: STAT1 act, NF-kB neuron act, MDM2 E3 inh, APP 5'UTR act)
COc1ccc(CNC(=O)c2ccc(C(C)(C)C)cc2)cc1	STAT1 act 137.6
CCCCOc1ccccc1NC(=O)c1ccco1	none
O=C(CSc1ccccc1)NCc1ccccn1	none
CCN1CCN(CC(=O)c2ccc(OC)cc2)CC1	none
COc1ccc(C)cc1NC(=O)CNC(C)C(=O)Nc1cc(Cl)ccc1Cl (centres undefined)	none
COc1ccc(Cl)cc1-c1nc(-c2ccc(NC(=O)c3cccs3)cc2)no1	STAT1 act 129
Cc1cc(C)n(/N=C/c2cccs2)c(=O)c1C#N	Wee1 stabilizer 11
C/C(=N\NC(=O)c1c(C)nc2ccccn12)c1ccc(N2CCOCC2)cc1	none
CS(=O)(=O)c1ncc(CO)n1Cc1ccccc1	none
Fc1ccc(NC(=S)Nc2cccc3cnccc23)cc1	none
CCCC(=O)C1=C(O)C(C(=O)OC)C(C)(C)CC1=Nc1ccc(N)cc1 (centres undefined)	none
CCc1ccc(C(=O)COC(=O)c2n[nH]c3ccccc23)cc1	NF-kB neuron act 5.5
COc1ccccc1CNc1ccc(CNc2ncn[nH]2)cc1	NF-kB neuron act 5.35
CCOC(=O)c1c(N)sc(C(=O)Nc2ccccc2F)c1C	NF-kB neuron act 7.4, APP 5'UTR act 238
c1ccc2sc(SCc3ccc(-c4nnco4)cc3)nc2c1	NF-kB neuron act 4.24
CCOC(=O)c1c(N)sc(C(=O)Nc2ccccc2)c1C	NF-kB neuron act 7.1, APP 5'UTR act 222
Cc1ccc(C(=O)c2cc3ccccc3o2)cc1[N+](=O)[O-]	STAT1 act 139
COc1ccc2c(c1OC)C(=O)OC2n1c(O)c(N=NC(C)=O)c2ccccc21 (centres undefined)	none (no result: STAT1 act, NF-kB neuron act, APP 5'UTR act)
CCOC(=O)c1cccc(NC(=O)Nc2ccc3c(c2)C(=O)OC3)c1	none (no result: STAT1 act, NF-kB neuron act, APP 5'UTR act)
CN(C)S(=O)(=O)c1ccc(S(=O)(=O)N(Cc2ccco2)Cc2ccccc2Cl)cc1	none
